Screens deposited in PubChem BioAssay by several laboratories.
Only some compounds are listed: those with a hit (about 2.5% of all), similar ones and a draw of the others.
ABHD5-PLIN5 inh: blocks binding of human ABHD5 to perilipin-5 | Split G. princeps luciferase complementation, luminescence, 4 h | inhibition, % at 4 µM | actives 0.78% (n = 360,000);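 active = inhibition above the mean inhibition across every tested compound plus 3 SD, cut at about 22% in these data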;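 note: 0% = DMSO only wells and the 100% control is not disclosed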
MBD2 DNA inh: inhibitors of human MBD2 binding to methylated oligonucleotide; Q9UBB5; TR-FRET; inhibition, % at 4.4 µM; actives 0.31% (n = 370,000); AID 686964; in the data active = inhibition above about 13%
Target sequence (Q9UBB5 whole entry, looked up): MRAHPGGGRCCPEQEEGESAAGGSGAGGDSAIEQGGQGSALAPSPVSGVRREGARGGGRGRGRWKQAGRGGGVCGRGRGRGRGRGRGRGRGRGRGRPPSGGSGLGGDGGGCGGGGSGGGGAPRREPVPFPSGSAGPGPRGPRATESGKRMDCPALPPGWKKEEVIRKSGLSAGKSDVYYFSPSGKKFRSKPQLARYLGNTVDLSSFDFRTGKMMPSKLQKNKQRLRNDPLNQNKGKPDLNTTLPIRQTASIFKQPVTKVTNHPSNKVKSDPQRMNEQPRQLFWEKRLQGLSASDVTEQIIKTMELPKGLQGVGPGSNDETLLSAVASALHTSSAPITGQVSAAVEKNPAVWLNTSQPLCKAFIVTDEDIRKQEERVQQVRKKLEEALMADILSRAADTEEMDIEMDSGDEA
Arr AP2 block: inhibitors of human beta-arrestin and AP2 interaction | FITC-arrestin peptide / GST-AP2 beads, flow cytometry; AP2 beta2 appendage carries R879A mutation | actives 0.31% (n = 340,000) | inhibition, % at 10 µM;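 active = inhibition above a set limit, near 3 SD of compounds lacking own fluorescence, cut at about 54% in these data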;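 note: plate controls were DMSO wells for no effect and 5 µM unlabelled arrestin peptide for full effect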
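Measured by: flow cytometry, FL1 (488/535 nm); Material: AP2 appendage R879A on GSH beads; Evaluation: percent response; Timing: pre-incubation 12 min, peptide binding 1 h, room temperature; Also added: 50 nM FITC-arrestin peptide; Medium: PBS with 0.05% Tween 20 and 0.1% BSA.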
UHRF1 binding: human UHRF1 methylated DNA binding inhibitors; Q96T88; UHRF1 binding to methylated oligo, TR-FRET; inhibition, % at 4.4 µM; actives 0.75% (n = 370,000); AID 687016; in the data active = inhibition above about 21%;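 note: UHRF1 SRA domain binding a hemimethylated CpG hairpin DNA probe; 0% = median of test compound wells and 100% = reference inhibitor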
Rin1-Abl PPI inh: human Rin1-Abl interaction inhibition | actives 0.4% (n = 360,000) | P00519+Q13671 | TR-FRET Rin1/Abl binding, biochemical | AID 588664 | inhibition, % at 7.35 µM; in the data active = inhibition above about 5%, passing the limit was not always enough
Beta2AR agonist: agonists of human beta-2 adrenergic receptor inducing internalization | response, % (concentration not given with the values) | actives 0.43% (n = 340,000) | Am2.2-beta2AR cells, FAP receptor internalization, flow cytometry | AID 504454;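 active = response above a set limit, near 3 SD of response in nonfluorescent compounds, cut at about 42% in these data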
B2AR ag CP1: human beta-2 adrenergic receptor agonism, cherry pick; shares compounds with Beta2AR agonist; Am2.2-beta2AR cells, FAP surface receptor, flow cytometry; hits give low values; percent response (surface receptor), % at 10 µM; actives 25% (n = 1,100); AID 540358;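 active = surface receptor percent response at or below 58%, roughly 3 SD from nonfluorescent compounds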
B2AR FAP counter: counter-screen for beta-2AR agonists: fluorescence in Am2.2 cells; shares compounds with Beta2AR agonist; FAP fluorogen flow cytometry, fluorescence counterscreen; hits give low values; calls only at 10 µM; 1,100 tested, under 10 active;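 active = percent response below a set limit in fluorescence channel 1 and below 50% in channel 8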
Starred values were filed as active, the others as inactive; i = inactive; nt = no result shown.

SMILES	ABHD5-PLIN5 inh	MBD2 DNA inh	Arr AP2 block	UHRF1 binding	Rin1-Abl PPI inh	Beta2AR agonist	B2AR ag CP1	B2AR FAP counter
CCCN(C(=O)C1CCCN(c2ncnc3c2nc2n3CCCCC2)C1)c1ccccc1C (centres undefined)	nt	1	nt	-2	nt	nt	nt	nt
CCOC(=O)[C@]12CCCC=C1N(CCCOC)C(=O)[C@@H]2CC(=O)NCc1cccc(C(F)(F)F)c1	nt	-3	nt	1	nt	nt	nt	nt
C[C@H]1[C@@H](OC(=O)Nc2ccccc2Cl)CC[C@@]23CCCN2C(=O)CCC[C@@H]13	nt	-1	nt	-1	nt	nt	nt	nt
CC(C)CN(CC(C)C)S(=O)(=O)c1cc([N+](=O)[O-])ccc1N1CCCCCC1	-2	4	-1	-2	-1	52*	64	i
O=C(COC(=O)/C=C/c1ccccc1Cl)NC1CC1	-3	-1	nt	0	-5	nt	nt	nt
CCOc1ccc(-n2nc3ccc(NC(=O)c4ccc5c(c4)OCCO5)cc3n2)cc1	3	3	-5	9	3	69*	98	i
O=c1[nH]c2ccccc2cc1CN(Cc1cccnc1)S(=O)(=O)c1ccc(Cl)cc1	4	2	35	-1	-1	-9	153	i
COc1cc(NC(=O)c2csc(-c3ccncc3)n2)cc(C(=O)Nc2cccc(C(F)(F)F)c2)c1	6	0	27	-3	0	60*	86	i
NC(=O)CC(NC(=O)Cc1cccc2ccccc12)c1ccc(NCCCN2CCCC2=O)c([N+](=O)[O-])c1 (centres undefined)	8	-17	10	-13	-6	103*	17*	i
Cn1c(=S)c2[nH]c(SCCN3CCCC3)nc2n(C)c1=O	6	-4	9	-13	3	-3	115	i
Clc1ccccc1C(c1ccccc1)(c1ccccc1)n1ccnc1	2	3	-1	-2	-1	51*	30*	i
CCOC(=O)c1ccc(NC(=O)Cc2coc3cc4c(cc23)CCC4)cc1	-11	4	3	0	3	69*	45*	i
OC(CNCCc1ccccc1)c1ccccc1 (centres undefined)	6	-2	17	3	1	7	105	i
Cc1ccc(NC(=O)c2ccc([N+](=O)[O-])o2)c(C)c1	-5	-5	9	-2	-2	9	nt	nt
CC(COc1ccc(CC#N)cc1)CN1CCC(C(O)(c2ccccc2)c2ccccc2)CC1 (centres undefined)	nt	-4	nt	6	nt	nt	nt	nt
CN(Cc1ccccc1F)c1nc(-c2cccnc2)nc2ccccc12	5	3	9	3	-2	80*	53*	i
Clc1ccc(-c2nc3ccc(Br)cn3c2Cc2ccsc2)cc1	2	-1	nt	3	-5	nt	nt	nt
NS(=O)(=O)c1cccc(NC(=O)c2cccc(N3C(=O)c4ccccc4C3=O)c2)c1	-5	3	3	-1	2	-7	108	i
CN(C(=O)c1ccc(NC(=O)Cc2cccc(NC(=O)C3CCN(C(=O)C4CC4)CC3)c2)cc1)C1CC1	2	-5	16	1	-2	-6	117	i
Cc1ccc(S(=O)(=O)c2ccc([N+](=O)[O-])o2)cc1	85*	4	-11	4	4	86*	16*	i
c1ccc(-c2nnc(SCc3nc4ccccc4[nH]3)n2Cc2ccco2)cc1	7	0	7	1	-1	-12	138	i
COc1ccc2ccccc2c1C=NNC(=O)c1cc(-c2ccc(C)cc2)n[nH]1	nt	-1	nt	-3	nt	nt	nt	nt
Cc1oc2nc(SCC(=O)NC3CCCCC3)nc(N)c2c1C	6	-1	8	2	-2	-12	nt	nt
Cc1ccccc1Cn1cc(CN2[C@@H](CC(C)C)COc3cccc(F)c3S2(=O)=O)nn1	nt	-4	nt	-4	nt	nt	nt	nt
CC(=O)c1nn(-c2ccccc2)cc1C(=O)c1ccc(C)cc1	5	5	1	9	1	-1	nt	nt
O=[N+]([O-])c1ccc(Sc2nc3ccccc3o2)c([N+](=O)[O-])c1	16	-3	2	-1	0	74*	71	i
